Results: ChEMBL document CHEMBL1268917, “Synthesis and biological evaluation of radio-iodinated benzimidazoles as SPECT imaging agents for NR2B subtype of NMDA receptor” (Bioorg Med Chem, 2010)

How the values were obtained:
Type in all cases: ADME, organism-based
[1] = system: Liver; test: Biodistribution in ddY mouse liver assessed per gram of tissue at 14.8 kBq, iv after 360 mins; conditions: in vivo, 6 h
Outline: (§1)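 Killed at set times after injection; organs and blood removed, weighed, gamma counted. Data as % injected dose per gram tissue, mean SD, n = 5–6.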

[2] = system: Kidney; test: Biodistribution in ddY mouse kidney assessed per gram of tissue at 14.8 kBq, iv after 30 mins; conditions: in vivo, 0.5 h; outline: as §1
[3] = system: Brain; test: Biodistribution in ddY mouse brain assessed per gram of tissue at 14.8 kBq, iv after 60 mins; conditions: in vivo, 1 h; outline: as §1
[4] = system: Spleen; test: Biodistribution in ddY mouse spleen assessed per gram of tissue at 14.8 kBq, iv after 5 mins; conditions: in vivo
Outline: (§2)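 Radioiodinated tracer (14.8 kBq) injected via tail vein into male ddY mice (6 weeks, 30–35 g). Organs removed at set times after injection, weighed and gamma-counted; uptake expressed as % injected dose per gram tissue, mean ± SD, n = 5–6.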

[5] = system: Pancreas; test: Biodistribution in ddY mouse pancreas assessed per gram of tissue at 14.8 kBq, iv after 5 mins; conditions: in vivo; outline: as §2
[6] = system: Intestine; test: Biodistribution in ddY mouse intestine assessed per gram of tissue at 14.8 kBq, iv after 0.5 mins; conditions: in vivo; outline: as §1
[7] = system: Spleen; test: Biodistribution in ddY mouse spleen assessed per gram of tissue at 14.8 kBq, iv after 60 mins; conditions: in vivo, 1 h; outline: as §2
[8] = system: Lung; test: Biodistribution in ddY mouse lung assessed per gram of tissue at 14.8 kBq, iv after 30 mins; conditions: in vivo, 0.5 h; outline: as §2
[9] = system: Blood; test: Biodistribution in ddY mouse blood assessed per gram of tissue at 14.8 kBq, iv after 30 mins; conditions: in vivo, 0.5 h; outline: as §1
[10] = system: Brain; test: Biodistribution in ddY mouse brain assessed per gram of tissue at 14.8 kBq, iv after 30 mins; conditions: in vivo, 0.5 h; outline: as §1
[11] = system: Spleen; test: Biodistribution in ddY mouse spleen assessed per gram of tissue at 14.8 kBq, iv after 30 mins; conditions: in vivo, 0.5 h; outline: as §2
[12] = system: Heart; test: Biodistribution in ddY mouse heart assessed per gram of tissue at 14.8 kBq, iv after 360 mins; conditions: in vivo, 6 h; outline: as §1
[13] = system: Pancreas; test: Biodistribution in ddY mouse pancreas assessed per gram of tissue at 14.8 kBq, iv after 360 mins; conditions: in vivo, 6 h; outline: as §2
[14] = system: Spleen; test: Biodistribution in ddY mouse spleen assessed per gram of tissue at 14.8 kBq, iv after 360 mins; conditions: in vivo, 6 h; outline: as §2
[15] = system: Kidney; test: Biodistribution in ddY mouse kidney assessed per gram of tissue at 14.8 kBq, iv after 0.5 mins; conditions: in vivo; outline: as §1
[16] = system: Heart; test: Biodistribution in ddY mouse heart assessed per gram of tissue at 14.8 kBq, iv after 5 mins; conditions: in vivo; outline: as §1
[17] = system: Brain; test: Biodistribution in ddY mouse brain assessed per gram of tissue at 14.8 kBq, iv after 360 mins; conditions: in vivo, 6 h; outline: as §1
[18] = system: Heart; test: Biodistribution in ddY mouse heart assessed per gram of tissue at 14.8 kBq, iv after 0.5 mins; conditions: in vivo; outline: as §1
[19] = system: Intestine; test: Biodistribution in ddY mouse intestine assessed per gram of tissue at 14.8 kBq, iv after 5 mins; conditions: in vivo; outline: as §1
[20] = system: Stomach; test: Biodistribution in ddY mouse stomach assessed per gram of tissue at 14.8 kBq, iv after 360 mins; conditions: in vivo, 6 h; outline: as §2
[21] = system: Pancreas; test: Biodistribution in ddY mouse pancreas assessed per gram of tissue at 14.8 kBq, iv after 30 mins; conditions: in vivo, 0.5 h; outline: as §2
[22] = system: Lung; test: Biodistribution in ddY mouse lung assessed per gram of tissue at 14.8 kBq, iv after 180 mins; conditions: in vivo, 3 h; outline: as §2
[23] = system: Blood; test: Biodistribution in ddY mouse blood assessed per gram of tissue at 14.8 kBq, iv after 0.5 mins; conditions: in vivo; outline: as §1
[24] = system: Stomach; test: Biodistribution in ddY mouse stomach assessed per gram of tissue at 14.8 kBq, iv after 30 mins; conditions: in vivo, 0.5 h; outline: as §2
[25] = system: Intestine; test: Biodistribution in ddY mouse intestine assessed per gram of tissue at 14.8 kBq, iv after 180 mins; conditions: in vivo, 3 h; outline: as §1
[26] = system: Kidney; test: Biodistribution in ddY mouse kidney assessed per gram of tissue at 14.8 kBq, iv after 60 mins; conditions: in vivo, 1 h; outline: as §1
[27] = system: Blood; test: Biodistribution in ddY mouse blood assessed per gram of tissue at 14.8 kBq, iv after 60 mins; conditions: in vivo, 1 h; outline: as §1
[28] = system: Heart; test: Biodistribution in ddY mouse heart assessed per gram of tissue at 14.8 kBq, iv after 60 mins; conditions: in vivo, 1 h; outline: as §1
[29] = system: Pancreas; test: Biodistribution in ddY mouse pancreas assessed per gram of tissue at 14.8 kBq, iv after 60 mins; conditions: in vivo, 1 h; outline: as §2
[30] = system: Stomach; test: Biodistribution in ddY mouse stomach assessed per gram of tissue at 14.8 kBq, iv after 0.5 mins; conditions: in vivo; outline: as §2

CS(=O)(=O)Nc1ccc2nc(CN3CCC(Cc4ccc([125I])cc4)CC3)[nH]c2c1
Drug uptake [1]: 10.93 % ID/g | Drug uptake [2]: 8.79 % ID/g | Drug uptake [3]: 0.52 % ID/g | Drug uptake [4]: 3.19 % ID/g | Drug uptake [5]: 3.09 % ID/g | Drug uptake [6]: 0.55 % ID/g | Drug uptake [7]: 2.78 % ID/g | Drug uptake [8]: 1.86 % ID/g | Drug uptake [9]: 0.53 % ID/g | Drug uptake [10]: 0.5 % ID/g | Drug uptake [11]: 2.91 % ID/g | Drug uptake [12]: 3.62 % ID/g | Drug uptake [13]: 3.72 % ID/g | Drug uptake [14]: 1.6 % ID/g | Drug uptake [15]: 3.26 % ID/g | Drug uptake [16]: 5.83 % ID/g | Drug uptake [17]: 0.47 % ID/g | Drug uptake [18]: 9.07 % ID/g | Drug uptake [19]: 1.58 % ID/g | Drug uptake [20]: 3.56 % ID/g | Drug uptake [21]: 3.71 % ID/g | Drug uptake [22]: 1.61 % ID/g | Drug uptake [23]: 4.74 % ID/g | Drug uptake [24]: 2.24 % ID/g | Drug uptake [25]: 7.82 % ID/g | Drug uptake [26]: 8.52 % ID/g | Drug uptake [27]: 0.54 % ID/g | Drug uptake [28]: 4.35 % ID/g | Drug uptake [29]: 4.55 % ID/g | Drug uptake [30]: 0.42 % ID/g
